# Source: PubChem (several laboratories)
# This excerpt belongs to a sample that is enriched for hits.
# UPR XBP1 act – activators of adaptive arm of unfolded protein response (XBP1) | actives 0.33% (n = 330,000) | CHO-XBP1 luciferase reporter, IRE1-XBP1 UPR activation, luminescence; percent of tunicamycin response, DMSO as zero | activation, % at 20 µM;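 active = versus positive control, 20 µM dose yields 30% or more activation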;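 also: 100% = tunicamycin at 10 µg/mL and 0% = DMSO only wells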
#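 incubation = overnight seeding at 37 °C, 6 h compound treatment at 37 °C | assay system = CHO-XBP1 cells stably carrying IRE1-XBP1-driven luciferase reporter | input = 1000 cells per well | detection = luciferase luminescence | dosing = single point, 20 µM final compound, 1% DMSO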
# Tb MetRS inh – Trypanosoma brucei MetRS inhibition; purified T. brucei MetRS, ATP depletion, Kinase-Glo luminescence; inhibition, % at 11.9 µM; actives 0.4% (n = 360,000);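 active = inhibition above a per-plate cutoff of the control wells' mean inhibition plus 3 SD, cut at about 5.5% in these data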;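 also: 0% = DMSO wells median and 100% = median of wells with control inhibitor compound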
#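 technique = Kinase-Glo luminescence, ATP depletion format | system = purified MetRS (methionyl-tRNA synthetase) enzyme from Trypanosoma brucei | timing = 15 min preincubation, 2 h reaction, all 25 °C | evaluation = percent inhibition versus plate control medians | dosing = single dose, 11.9 µM final nominal, 0.9% final DMSO | also added = substrates ATP, L-methionine and bulk Escherichia coli tRNA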
# CHOP inh – CHOP inhibition in unfolded protein response; inhibition, % at 10 µM; CHO-K1 CHOP-promoter luciferase, tunicamycin-induced, 15-18 h; actives 3.8% (n = 220,000); AID 2732;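 active = compounds that reduced the stress-induced luciferase reporter signal by more than about 70% of percent inhibition, limit read from the data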;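 also: 0% = tunicamycin plus vehicle and 100% = wells without tunicamycin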
# V-ATPase pHluor – yeast V-ATPase proton transport regulation by pHLuorin; S. cerevisiae, pHLuorin cytosolic pH fluorescence; response, % at 10 µM; actives 0.37% (n = 350,000); in the data active = response mostly above about 7.3%, no sharp cut-off; inactive = mostly below about 5.4%; also: actives read high
# UPR CHOP act – apoptotic UPR (CHOP) activation; CHO-CHOP luciferase reporter, luminescence; percent of tunicamycin response over DMSO baseline; actives 0.34% (n = 330,000); activation, % at 10 µM; AID 449763;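 active = at 10 µM dose, activation of 40% or more, normalized to positive control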;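 also: 100% = tunicamycin at 10 µg/mL and 0% = DMSO alone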
#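 Test system: CHO-CHOP cells, stable luciferase reporter of PERK-eIF2a-CHOP signalling | Quantity: 500 CHO-CHOP cells per well | Buffer or medium: F12 plus 10% serum | Compound dosing: 10 µM single point, 0.5% DMSO | Schedule: 6 h compound treatment, 37 °C | Signal: Luciferase luminescence | Control set: Tunicamycin high control, DMSO low control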
# * hit, by the source's call; . = not tested or not shown.
SMILES,UPR XBP1 act,Tb MetRS inh,CHOP inh,V-ATPase pHluor,UPR CHOP act
COc1ccc(C(=O)/C=C/Nc2ccc(S(=O)(=O)Nc3nc(C)cc(C)n3)cc2)cc1OC,-2,-1,36,1,0
Cc1ccc(NC(=O)C(OC(=O)c2ccc(F)cc2)c2ccccc2)cc1Cl (stereo not drawn),.,0,73*,-2,.
Cc1cccc(C)c1-n1nnnc1C1c2ccccc2C(=O)N1CCCN1CCOCC1 (stereo not drawn),.,0,.,.,.
O=C(Nc1nc2ccc(F)cc2s1)C1CCN(S(=O)(=O)c2cc([N+](=O)[O-])ccc2Cl)CC1,-2,0,90*,0,10
O=C1CC(=O)OC(c2ccc([N+](=O)[O-])cc2)O1,.,0,.,6,.
C=C(C)CNC(=S)N/N=C/C1=CCC2CC1C2(C)C (stereo not drawn),-5,0,84*,0,-1
Cc1ccc(NC(=O)CSc2ncnc3ccccc23)cc1S(=O)(=O)N1CCCCCC1,-2,-1,70*,-5,3
O=C(Nc1ccc(Cl)cc1)C1C2CCC3C(CCC21)C3(Cl)Cl (stereo not drawn),.,0,72*,-3,.
Cc1ccccc1N(CC(=O)N/N=C/c1ccccc1Cl)C(=O)c1ccccc1,8,-1,73*,-2,0
Cc1noc(C)c1C(=O)OCC(=O)NC(=O)NC12CC3CC(CC(C3)C1)C2,0,0,81*,6,0
Cc1conc1NC(c1cccs1)c1ccc2cccnc2c1O (stereo not drawn),1,.,.,.,4
O=C(O)c1ccc2c(=O)n(-c3ccc(F)cc3)c(=S)[nH]c2c1,-1,0,0,13*,0
CCc1ccc2[nH]c(=O)c(CN(Cc3nnnn3C3CCCC3)C3CCCCC3)cc2c1,2,-1,78*,-3,0
Cc1cc(C)c(S(=O)(=O)/N=C2/C=C(Sc3ncn[nH]3)C(=O)c3ccccc32)cc1C,.,2,109*,-2,.
O=[N+]([O-])c1ccc(O)c(C=NNc2ccc(S(=O)(=O)O)cc2)c1,.,0,.,5,.
CCOc1ccc(N=CC2=C(O)CC(c3ccco3)CC2=O)cc1 (stereo not drawn),1,0,26,-2,2
Cc1nnc(Nc2ccc(O)cc2)[nH]c1=O,2,1,-8,1,0
O=C(C1CCC(C(=O)N2CCc3ccccc32)CC1)N1CCc2ccccc21 (stereo not drawn),-4,-1,56,-4,0
Cn1c(NCc2ccco2)nc2c1c(=O)n(Cc1ccc(Cl)cc1Cl)c(=O)n2C,-2,0,88*,1,0
c1csc(-c2csc(-c3cccs3)n2)c1,4,-1,77*,-1,5
CCOC(=O)c1c(NC(=O)CC2Nc3cc(C)c(C)cc3NC2=O)sc(C)c1C (stereo not drawn),-1,0,74*,-2,2
COc1ccccc1-c1cn[nH]c1-c1ccc(OCc2ccc(F)cc2)cc1O,0,0,12,0,0
Cc1ccc(C)c(-n2nnnc2SCC(=O)c2ccc3c(c2)NC(=O)CO3)c1,-1,0,81*,-1,-1
OC[C@H]1O[C@@H](n2cnc3c(Nc4ccccc4)ncnc32)C(O)[C@H]1O (stereo partly drawn),.,.,3,.,.
CCOC(=O)C(/C=C(\C#N)C(=O)OCC)=C(/N)N1CCN(c2c(C)cccc2C)CC1,-1,0,18,-7,-3
SMILES,UPR XBP1 act,Tb MetRS inh,CHOP inh,V-ATPase pHluor,UPR CHOP act
Cc1ccc(C)c(Nc2cc(C)nc(-c3ccccc3O)n2)c1,-4,0,.,2,0
CNc1ccc(Cl)cc1S(=O)(=O)c1ccccc1[N+](=O)[O-],.,-1,.,.,.
Cc1ccccc1NC(=O)c1ccc2c(c1)C(=O)N(CCC(C)C)C2=O,-2,0,79*,-3,1
C/C(=N\NC(N)=S)c1ccccc1,-2,-1,0,4,-1
COc1ccc(C(=O)Nc2nc(-c3cccs3)c(NC(C)=O)s2)cc1,-2,0,-14,-2,-1
CSc1nc2nc(Cl)c(Cl)nc2[nH]1,.,0,.,-1,.
CCn1c(-c2csc3c2CCCC3)n[nH]c1=S,-1,0,14,3,0
Cc1ccc(CN2CCN(CC(=O)NCCCN3CCN(c4ccc(F)cc4)CC3)C2=O)cc1,-1,0,73*,0,-1
COC(=O)c1cccc(NC(=S)Nc2ccccc2Cl)c1,1,0,-12,1,-3
CC(C(=O)N(C1CC1)C1(C(=O)Nc2ccccc2)CCCC1)N1C(=O)c2ccccc2C1=O (stereo not drawn),-4,-1,74*,-2,-2
Nc1c(C(=O)NC2CCCC2)c2nc3ccccc3nc2n1N,0,0,74*,2,2
Cc1nc(N2CCc3ccccc3C2)[nH]c(=O)c1Cc1ccccc1,-2,1,78*,-1,-1
COc1ccc(CCNC(=O)C(=O)NCC2OCCN2S(=O)(=O)c2cc(F)ccc2F)cc1OC (stereo not drawn),1,0,.,4,-1
COC(=O)c1ccc(NC(=O)CCC(=O)c2ccc(F)cc2)cc1,-1,0,.,4,-1
CCOC(=O)c1c(C)c(C(=O)N2CCN(C(=O)c3ccco3)CC2)c(C)n1C,0,-1,4,1,0
CCCCCOc1ccc(C(=O)CCC(=O)Nc2ccc(NC(C)=O)cc2)cc1,-6,-2,.,2,0
Cc1ccc2c(c1)c1c(n2CC(O)CNC2CCCCC2)CCCC1 (stereo not drawn),11,0,94*,2,4
O=C(CSc1nccc(=O)[nH]1)NC1CCCCCCC1,-2,0,.,3,0
COC(=O)[C@@]12C[C@@H](CC(=O)N3CCCC3)C(=O)N(Cc3ccccc3)C1=CCC(C)(C)C2,.,0,.,.,.
O=C(Cn1nnc(-c2ccccc2)n1)OCc1ccccc1,0,0,76*,0,-2
CCN1/C(=C/C=C/C=C/C=C/c2sc3ccccc3[n+]2CC)Sc2ccccc21,0,-1,.,-4,21
Cc1[nH]n(-c2ccccc2)c(=O)c1N=Nc1ccccc1,-2,0,95*,1,2
O=C(NN1c2ccccc2CCc2ccccc21)c1ccccc1Br,0,-1,76*,5,3
Cn1c(=O)n(Cc2ccc(Cl)cc2)c(=O)c2c1nc1n2CCN1Cc1ccco1,0,1,22,2,-1
c1ccc(Nc2nn[nH]n2)cc1,-1,0,82*,0,-3
Cc1cc(-c2ccc(N=Nc3c(S(=O)(=O)O)cc4cc(S(=O)(=O)O)cc(N)c4c3O)c(C)c2)ccc1N=Nc1c(S(=O)(=O)O)cc2cc(S(=O)(=O)O)cc(N)c2c1O,-11,.,.,.,-5
O=C(NCc1ccccc1)C1=C[C@H](c2ccc(C(F)(F)F)cc2)C[C@H](OCCCCO)O1,-2,0,.,4,0
